The text below walks through data of ChEMBL document CHEMBL1151174, “Labdanes and isopimaranes from Platycladus orientalis and their effects on erythrocyte membrane and on Plasmodium falciparum growth in the erythrocyte host cells” (J Nat Prod, 2004).

pIC50: −log10 of the molar value. Active and inactive are the calls of the source. No cut-off for these calls is given here.

As a reminder, the pIC50 is −log10 of the IC50, conventionally taken in molar units. A high value points to a low IC50.

Test [1] concerns Erythrocyte. Description: Induction of membrane modification in erythrocytes assessed as formation of echinocyte type 3 shape change at 100 ug/mL after 48 hrs by phase contrast light microscopy. It counts as functional, cell-based. In outline: (§1)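 Nonparasitized erythrocytes incubated with compound under the antiplasmodial culture conditions, without radiotracer. Controls held 0% or 0.5% DMSO and no compound. At 48 h, samples spread on slides, air-dried, methanol-fixed and Giemsa-stained for phase-contrast light microscopy. Dominant cell shapes scored by Bessis nomenclature; degree of lysis also graded.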

The next test concerns Plasmodium falciparum. Briefly: Antiplasmodial activity against Plasmodium falciparum 3D7 by [3H]phenylalanine uptake. The format is functional, organism-based. The note with it: 3D7, 48 h. In outline: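 Asynchronous cultures of chloroquine-sensitive P. falciparum 3D7 in erythrocytes, initial parasitemia 1.5%. Compounds added from DMSO solutions, final DMSO up to 0.5% in growth medium. Growth indexed by [3H]phenylalanine incorporation. Inhibition curves from eight concentrations, each in triplicate, give IC50 (50% growth inhibition). Chloroquine diphosphate as positive reference.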

For test [2], the system named is Erythrocyte. Briefly: Induction of membrane modification in erythrocytes assessed as formation of echinocyte type 2 shape change at 25 ug/mL after 48 hrs by phase contrast light microscopy. The format is functional, cell-based. In outline:
as §1

Test [3] concerns Erythrocyte. Briefly: Induction of membrane modification in erythrocytes assessed as formation of echinocyte type 1 shape change at 12.5 ug/mL after 48 hrs by phase contrast light microscopy. It counts as functional, cell-based. The method in brief:
as §1

The subject of test [4] is Erythrocyte. Description: Induction of membrane modification in erythrocytes assessed as formation of echinocyte type 3 shape change at 50 ug/mL after 48 hrs by phase contrast light microscopy. It counts as functional, cell-based. The method in brief: as §1
Test [5] has as its system Erythrocyte. Briefly: Induction of membrane modification in erythrocytes assessed as formation of echinocyte type 1 and discocyte shape change at 100 ug/mL after 48 hrs by phase contrast light microscopy. It counts as functional, cell-based. The method in brief:
as §1

For test [6], the system named is Erythrocyte. Description: Induction of membrane modification in erythrocytes assessed as formation of discocyte shape change at 12.5 ug/mL after 48 hrs by phase contrast light microscopy. It counts as functional, cell-based. The method in brief:
as §1

For test [7], the system named is Erythrocyte. Briefly: Induction of membrane modification in erythrocytes assessed as formation of echinocyte type 1 and discocyte shape change at 50 ug/mL after 48 hrs by phase contrast light microscopy. It counts as functional, cell-based. The method in brief: as §1
Test [8] deals with Erythrocyte. Description: Induction of membrane modification in erythrocytes assessed as formation of discocyte shape change at 25 ug/mL after 48 hrs by phase contrast light microscopy. The format is functional, cell-based. The method in brief: as §1
Test [9] has as its system Erythrocyte. Briefly: Induction of membrane modification in erythrocytes assessed as formation of discocyte shape change at 50 ug/mL after 48 hrs by phase contrast light microscopy. The format is functional, cell-based. In outline: as §1
Test [10] has as its system Erythrocyte. Briefly: Induction of membrane modification in erythrocytes assessed as formation of echinocyte type 1 shape change at 100 ug/mL after 48 hrs by phase contrast light microscopy. It counts as functional, cell-based. The method in brief:
as §1

The test system of test [11] is Erythrocyte. Briefly: Induction of membrane modification in erythrocytes assessed as formation of spherostomatocyte type 2 shape change at 100 ug/mL after 48 hrs by phase contrast light microscopy. The format is functional, cell-based. The method in brief: as §1
For test [12], the system named is Erythrocyte. Briefly: Induction of membrane modification in erythrocytes assessed as formation of spherostomatocyte type 1 shape change at 50 ug/mL after 48 hrs by phase contrast light microscopy. It counts as functional, cell-based. The method in brief:
as §1

In test [13] the test system is Erythrocyte. Description: Induction of membrane modification in erythrocytes assessed as formation of stomatocyte type 2 and 1 shape change at 25 ug/mL after 48 hrs by phase contrast light microscopy. The format is functional, cell-based. In outline: as §1
The test system of test [14] is Erythrocyte. Description: Induction of membrane modification in erythrocytes assessed as formation of stomatocyte type 2 shape change at 100 ug/mL after 48 hrs by phase contrast light microscopy. The format is functional, cell-based. The method in brief:
as §1

For test [15], the system named is Erythrocyte. Briefly: Induction of membrane modification in erythrocytes assessed as formation of stomatocyte type 1 and discocyte shape change at 50 ug/mL after 48 hrs by phase contrast light microscopy. The format is functional, cell-based. The method in brief: as §1
Test [16] concerns Erythrocyte. Briefly: Induction of membrane modification in erythrocytes assessed as formation of stomatocyte type 3 and 2 shape change at 50 ug/mL after 48 hrs by phase contrast light microscopy. The format is functional, cell-based. In outline:
as §1

The subject of test [17] is Erythrocyte. Briefly: Induction of membrane modification in erythrocytes assessed as formation of stomatocyte type 2 and discocyte shape change at 25 ug/mL after 48 hrs by phase contrast light microscopy. It counts as functional, cell-based. The method in brief:
as §1

The subject of test [18] is Erythrocyte. Description: Induction of membrane modification in erythrocytes assessed as formation of spherostomatocyte type 1 shape change at 100 ug/mL after 48 hrs by phase contrast light microscopy. The format is functional, cell-based. In outline:
as §1

Test [19] has as its system Erythrocyte. Description: Induction of membrane modification in erythrocytes assessed as formation of spheroechinocyte type 1 and echinocyte type 3 shape change at 100 ug/mL after 48 hrs by phase contrast light microscopy. It counts as functional, cell-based. The note with it: 50 ug/mL, in the assay text read “50 ug/mL” for “100 ug/mL”. In outline:
as §1

For test [20], the system named is Erythrocyte. Briefly: Induction of membrane modification in erythrocytes assessed as formation of echinocyte type 3 shape change at 25 ug/mL after 48 hrs by phase contrast light microscopy. The format is functional, cell-based. In outline: as §1
The subject of test [21] is Erythrocyte. Description: Induction of membrane modification in erythrocytes assessed as formation of spheroechinocyte type 2 shape change at 100 ug/mL after 48 hrs by phase contrast light microscopy. The format is functional, cell-based. The method in brief: as §1

On to `C=C[C@@]1(C)CCC2=C(CC[C@H]3C(C)(C)[C@@H](O)CC[C@]23C)C1`, for which the result in the test on Erythrocyte [1], in the test with Erythrocyte [2], in the test on Erythrocyte [3] and with Erythrocyte [4] was Active. This compound also had a pIC50 with Plasmodium falciparum of 4.61.
As for `C=C1CC[C@@H]2[C@](C)(CCC[C@]2(C)C(=O)O)[C@H]1CCC1=CC(=O)OC1O` (stereo not given in full), the result in the test on Erythrocyte [5], in the test on Erythrocyte [6], with Erythrocyte [7] and with Erythrocyte [8] was Active. Besides, the pIC50 in the test with Plasmodium falciparum was 4.08.
`C=C[C@@]1(C)CC[C@H]2[C@@](O)(CC[C@H]3C(C)(C)[C@@H](O)CC[C@@]32C)C1`: the result with Erythrocyte [6], with Erythrocyte [9], in the test on Erythrocyte [8] and with Erythrocyte [10] was Active. The pIC50 in the test on Plasmodium falciparum was 4.09.
Turning to `C=C1CC[C@@H]2[C@](C)(CCC[C@]2(C)C(=O)O)[C@H]1CCC1=CC(O)OC1=O` (stereo not given in full), the outcome with Erythrocyte [5], in the test on Erythrocyte [6], in the test on Erythrocyte [9] and with Erythrocyte [8] was Active. In the test with Plasmodium falciparum, this compound gave a pIC50 of 3.84.
As to `CC1(C)CCC[C@@]2(C)[C@H]1CC[C@@]1(CO1)[C@@H]2C/C=C(/C=O)CC=O` [AFRAMODIAL], the outcome with Erythrocyte [6], in the test on Erythrocyte [11], in the test on Erythrocyte [12] and in the test with Erythrocyte [13] was Active. This compound gave a pIC50 in the test on Plasmodium falciparum of 4.12.
With `C=C1CC[C@@H]2[C@](C)(CCC[C@]2(C)C(=O)O)[C@H]1CC/C(C)=C/CO` [ISOCUPRESSIC ACID], the result with Erythrocyte [6], in the test with Erythrocyte [9], with Erythrocyte [8] and in the test with Erythrocyte [14] was Active. Moreover, the negative logarithm of the IC50 (pIC50) with Plasmodium falciparum was 3.98.
As to `C=C1CC[C@@H]2[C@](C)(CCC[C@]2(C)C(=O)O)[C@H]1CCc1ccoc1` [LAMBERTIAINC ACID], the outcome with Erythrocyte [6], in the test with Erythrocyte [8], in the test with Erythrocyte [15] and with Erythrocyte [14] was Active. The compound further showed a pIC50 in the test with Plasmodium falciparum of 3.89.
Consider `C=C1CC[C@@H]2[C@](C)(CCC[C@]2(C)C(=O)OC)[C@H]1CCC1=CCOC1=O` [PINUSOLIDE], for which the result with Erythrocyte [6], in the test with Erythrocyte [16], in the test with Erythrocyte [17] and with Erythrocyte [18] was Active. Besides, in the test on Plasmodium falciparum, the pIC50 was 4.27.
For the compound `C=C1CC[C@@H]2[C@](C)(CCC[C@]2(C)C(=O)O)[C@H]1CCC1=CCOC1=O` [PINUSOLIDIC ACID], the outcome in the test on Erythrocyte [6], in the test with Erythrocyte [7], with Erythrocyte [8] and in the test with Erythrocyte [14] was Active. In the test with Plasmodium falciparum, this compound showed a negative-log IC50 (pIC50) of 3.79.
In the test on Plasmodium falciparum, `C=C[C@]1(C)C=C2CC[C@H]3[C@](C)(CO)[C@@H](O)CC[C@]3(C)[C@H]2CC1` [SANDARACOPIMARADIENEDIOL] showed a pIC50 of 4.03. Further, the outcome in the test on Erythrocyte [3], in the test with Erythrocyte [19], with Erythrocyte [20] and with Erythrocyte [21] was Active.
